One may read the NOAEL as the highest tested level that showed no adverse finding.

Each structure is given as a SMILES string. “And” between values parts separate entries of the source, which are not always exact repeats. Equal entries are not always repeated. Where two headings read alike, the source gives them in different places.

Data on three compounds can be found in paper PMC6153967 (CNS Drugs, 2018).

Series [1] is classed as in vivo, human. As to conditions: drug-naïve. An outline of the steps:
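CSF came from 64 untreated patients with cognitive deficits (MMSE 15–30). Sampling: lumbar puncture at L3–L5, supine, atraumatic needle, 8–11 a.m. Spun 5 min at 2000 rpm at room temperature, aliquoted into polypropylene, stored at –80 °C. Samples were derivatized with EDC/TFEA for 30 min at room temperature and centrifuged. The supernatant went to LC–MS/MS. Identity was set by retention time and two transition ions against reference standard. LOQ 0.1 ng/ml; range 0.1–1000 ng/ml.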

Series [2] is classed as in vivo, human. As to conditions: tramiprosate 150 mg BID, week 78. An outline of the steps: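 Retrospective lumbar CSF from six patients with AD in the phase III trial, sampled at week 78 of dosing. The metabolite was quantified by a validated LC–MS/MS method in a separate bioanalytical laboratory.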
The target in series [3] is Recombinant human Aβ42 peptide (Homo sapiens, UniProt P05067). Nature of the series: IMS–MS anti-Aβ42 oligomer activity. The conditions noted are these: for Inhibition of Aβ42 oligomer formation (in words): 1000:1, 24 h in vitro. The series is classed as biochemical. An outline of the steps:
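Recombinant human Aβ42 was reconstituted in LC–MS-grade water as a 5 mg/ml stock and diluted to 22 pmol/µl final. Test compound in water was diluted to […] and 22,000 pmol/µl solutions for 100- and 1000-fold molar excess. Mixtures were incubated at room temperature for 0, 4 and 24 h. Samples were analysed by direct infusion on a traveling-wave IMS Q-TOF: positive sensitivity mode, m/z 500–4000, with drift times used to resolve monomer and oligomers.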

The nature of series [4]: Oral and intravenous pharmacokinetics in Sprague Dawley rats. The series is classed as in vivo. As to conditions: male, rat, plasma, 10 mg/kg; for Vd: intravenous 10 mg/kg. An outline of the steps:
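Fasted male Sprague Dawley rats, n = 3 per group, received test compound in saline orally by gavage (30 mg/kg) or as an IV bolus (10 mg/kg). Serial blood was drawn at 0.25, 0.5, 1, 2, 4, 8 and 24 h into K2EDTA and centrifuged to plasma. Plasma was stored at –80 °C and assayed by LC–MS/MS. Parameters were calculated from mean concentration–time curves.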

A short description of series [5]: Brain penetration after single oral dose in Sprague Dawley rats. The series is classed as in vivo, male Sprague Dawley rats. As to conditions: oral 30 mg/kg. An outline of the steps: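 Fasted male Sprague Dawley rats received test compound in saline by oral gavage at 30 mg/kg. Terminal plasma, CSF and brain were taken at 1, 2, 6 and 24 h, three rats per time point. Brains were perfused to remove blood before processing. All matrices were assayed by LC–MS/MS. AUC ratios were derived from mean concentration–time curves.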

The conditions of series [6]: ref Alzheon, data on file, cited from earlier work.
For series [7] the following is noted: cited from earlier work.
The conditions of series [8]: tramiprosate phase III NA trial; cited from earlier work.
The conditions of series [9]: both phase III trials, subjects receiving active drug; cited from earlier work.

Chain of Recombinant human Aβ42 peptide (P05067 672-713): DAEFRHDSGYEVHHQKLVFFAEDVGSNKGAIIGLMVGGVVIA

With `O=C(O)CCS(=O)(=O)O` [3-SPA, 3-sulfopropanoic acid], the “Concentration of 3-SPA in CSF, median” value is 1.7 ng/ml and 10.8 nM in series [1] (all patients); 1.6 ng/ml and 10.4 nM in series [1] (female); 1.7 ng/ml and 11.1 nM in [1] (male). Also, the “Concentration of 3-SPA in CSF, minimum–maximum” value in series [1] (female) is 0.6–4.3 ng/ml and 4.2–27.7 nM; in series [1] (male) it was 0.8–3.8 ng/ml and 5.5–24.7 nM. The “Concentration of 3-SPA in CSF, mean ± SD” value is 1.7 ± 0.7 ng/ml and 11.2 ± 4.4 nM in [1] (female (N 37)); 1.9 ± 0.6 ng/ml and 12.5 ± 4.1 nM in series [1] (male (N 27)). The compound also yielded a concentration at 78 week in series [2] (human, CSF, oral, 150 mg BID, Minimum–maximum 3-SPA concentration in CSF) of 112 to 232 nM. Further, the “Median 3-SPA concentration in CSF” value in series [2] was 19.8 ng/ml and 128.6 nM. The “Inhibition of Aβ42 oligomer formation (in words)” value in series [3] is “Near complete prevention of formation of Aβ42 oligomers except for pentamers”. Also, the “Aβ42 oligomer species not inhibited” value in series [3] (1000:1, after 4 h incubation) is “dimers, trimers, and pentamers”; in series [3] (1000:1, after 24 h incubation), “pentamers”. This compound gave a clearance in series [4] of 45 mL/min/kg. Further, the figures for the Vd in series [4] (Vss) and in series [4] (Vz) were 12.9 L/kg and 43.6 L/kg, respectively. Further, in series [5], the “Brain/plasma AUC ratio (brain penetration)” value was found to be 25.3%. For the same compound, the “Sustained 3-SPA levels (plasma AUC)” value in series [6] (at 2000 mg/kg ALZ-801 NOAEL, 28-day rat study) is on record as 180 millimolar (AUC in h × nM).
Regarding `CC(C)[C@H](N)C(=O)NCCCS(=O)(=O)O` [ALZ-801], the “Improvement in brain penetration” value in series [7] (PK/PD projections using 14C tramiprosate) is ~ 30%. For the same compound, the NOAEL in series [6] (1-month (28-day) rat study) was 2000 mg/kg; in series [6] (6-month rat study), 1500 mg/kg.
In the case of `NCCCS(=O)(=O)O` [Tramiprosate, reference compound], in [3], the “Inhibition of Aβ42 oligomer formation (in words)” value is recorded as “complete inhibition”. In [7], the Steady-state brain penetration result is given as “approximately 40%”. Also, in series [8], the “Estimated mean concentration in the brain” value was ~ 130 nM. Moreover, the “Cases of ARIA-E in brain MRI safety analyses” value in [9] was “no cases”.
